ChEMBL document CHEMBL1147412, “Synthesis and biological activity of new quinoxaline antibiotics of echinomycin analogues” (Bioorg Med Chem Lett, 2004)
Converted amounts (≈) assume the structure as drawn.

Key:
[1] = system: B16; test: Inhibitory activity against growth of B16 mouse melanoma cell line was determined by MTT assay; assay type: functional, cell-based
How it was run: (§1)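 Exponentially growing cells seeded at 2 × 10^4 ~ 5 × 10^4 cells/well in RPMI-1640, drug-treated, then incubated 72 h. MTT (5 mg/mL stock) added, 4 h at 37 °C. Formazan dissolved in DMSO at rt, absorbance read at 540 nm. IC50 from plot of log drug concentration versus growth rate of treated cells.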

[2] = system: BeWo; test: Inhibitory activity against growth of BeWO placental tumor cell line was determined by MTT assay; assay type: functional, cell-based; conditions: Homo sapiens; how it was run: as §1
[3] = system: HT-29; test: Percentage of apoptotic HT-29 cells after 24 H treatment with 10 ug/mL concentration of compound; assay type: functional, Homo sapiens
How it was run: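 HT-29 cells exposed to compound at 10 μg/mL for 24 h. Apoptotic cell percentage measured by flow cytometry (FACScan). Mean ± SEM of at least three separate experiments.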

[4] = system: HT-29; test: Inhibitory activity against growth of HT-29 colon tumor cell line was determined by MTT assay; assay type: functional, cell-based; conditions: Homo sapiens; how it was run: as §1
[5] = system: PANC-1; test: Inhibitory activity against growth of PANC-1 tumor cell line was determined by MTT assay; assay type: functional, cell-based; conditions: Homo sapiens; how it was run: as §1

SMILES | IC50 [1] | IC50 [4] | IC50 [5] | IC50 [2] | Apoptotic cells [3]
CC(C)[C@H]1C(=O)OC[C@@H](NC(=O)c2cnc3ccccc3n2)C(=O)N[C@@H](C)C(=O)N(C)[C@H]2C[S+]([O-])C[S+]([O-])C[C@@H](C(=O)N1C)N(C)C(=O)[C@H](C)NC(=O)[C@H](NC(=O)c1cnc3ccccc3n1)COC(=O)[C@H](C(C)C)N(C)C2=O (stereo not given in full) | > 20 µg/mL | > 20 µg/mL | > 20 µg/mL | > 20 µg/mL | 
CC(C)[C@H]1C(=O)OC[C@@H](NC(=O)c2cnc3ccccc3n2)C(=O)N[C@@H](C)C(=O)N(C)[C@H]2CS(=O)(=O)CS(=O)(=O)C[C@@H](C(=O)N1C)N(C)C(=O)[C@H](C)NC(=O)[C@H](NC(=O)c1cnc3ccccc3n1)COC(=O)[C@H](C(C)C)N(C)C2=O | > 20 µg/mL | > 20 µg/mL | > 20 µg/mL | > 20 µg/mL | 
CS[C@H]1SC[C@H]2C(=O)N(C)[C@@H](C(C)C)C(=O)OC[C@@H](NC(=O)c3cnc4ccccc4n3)C(=O)N[C@@H](C)C(=O)N(C)[C@@H]1C(=O)N(C)[C@@H](C(C)C)C(=O)OC[C@@H](NC(=O)c1cnc3ccccc3n1)C(=O)N[C@@H](C)C(=O)N2C [ECHINOMYCIN] | 0.4 µg/mL (≈ 0.363 µM) | 2.2 µg/mL (≈ 2 µM) | 1.8 µg/mL (≈ 1.63 µM) | 1 µg/mL (≈ 0.908 µM) | 47.5%

Now from value to compound, other results behind:

IC50 [1] | IC50 [4] | IC50 [5] | SMILES | IC50 [2] | Apoptotic cells [3]
1.4 µg/mL (≈ 1.27 µM) | 5 µg/mL (≈ 4.54 µM) | 4 µg/mL (≈ 3.63 µM) | CC(C)[C@H]1C(=O)OC[C@@H](NC(=O)c2cnc3ccccc3n2)C(=O)N[C@@H](C)C(=O)N(C)[C@H]2CSCSC[C@@H](C(=O)N1C)N(C)C(=O)[C@H](C)NC(=O)[C@H](NC(=O)c1cnc3ccccc3n1)COC(=O)[C@H](C(C)C)N(C)C2=O | 2.7 µg/mL (≈ 2.45 µM) | 28.9%
> 20 µg/mL | > 20 µg/mL | > 20 µg/mL | CC(C)[C@H]1C(=O)OC[C@@H](NC(=O)c2cnc3ccccc3n2)C(=O)N[C@@H](C)C(=O)N(C)[C@H]2CSC[S+]([O-])C[C@@H](C(=O)N1C)N(C)C(=O)[C@H](C)NC(=O)[C@H](NC(=O)c1cnc3ccccc3n1)COC(=O)[C@H](C(C)C)N(C)C2=O (stereo not given in full) | > 20 µg/mL | 
> 20 µg/mL | > 20 µg/mL | > 20 µg/mL | CC(C)[C@@H]1NC(=O)[C@@H]2CS(=O)(=O)CS(=O)(=O)C[C@H](NC(=O)[C@H](C)NC(=O)[C@H](NC(=O)c3cnc4ccccc4n3)COC1=O)C(=O)N[C@@H](C(C)C)C(=O)OC[C@@H](NC(=O)c1cnc3ccccc3n1)C(=O)N[C@@H](C)C(=O)N2 | > 20 µg/mL | 
> 20 µg/mL | > 20 µg/mL | > 20 µg/mL | CC(C)[C@@H]1NC(=O)[C@@H]2CSCSC[C@H](NC(=O)[C@H](C)NC(=O)[C@H](NC(=O)c3cnc4ccccc4n3)COC1=O)C(=O)N[C@@H](C(C)C)C(=O)OC[C@@H](NC(=O)c1cnc3ccccc3n1)C(=O)N[C@@H](C)C(=O)N2 | > 20 µg/mL | 
